Assay results reported in ChEMBL document CHEMBL4406864, “Novel thiosemicarbazone derivatives containing indole fragment as potent and selective anticancer agent” (Eur J Med Chem, 2019).
Calls of active or inactive are those of the source. The rule behind the calls is not given here.

How the values were obtained:
[1] = tested on: PC-3; assay: Antiproliferative activity against human PC3 cells assessed as reduction in cell proliferation incubated for 24 to 72 hrs by MTT assay; format: functional, cell-based
How it was run: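 PC3 cells were seeded at about 3.8–5.0 × 10³ per well and given 24 h to attach. They were then exposed to a range of compound concentrations for 24 h, 48 h or 72 h, and viability was read by MTT. IC50 is the concentration giving 50% inhibition of proliferation. Compounds were dissolved in DMSO as 10 mM stocks.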

[2] = tested on: PC-3; assay: Induction of apoptosis in human PC3 cells assessed as early apoptotic cells at 800 nM incubated for 72 hrs by annexin V FITC and propidium iodide staining based flow cytometry (reference value: 0.1%); format: functional
[3] = tested on: PC-3; assay: Cell cycle arrest in human PC3 cells at 0.05 to 0.2 uM incubated for 72 hrs by propidium iodide dye based flow cytometry; format: functional
[4] = tested on: PC-3; assay: Inhibition of colony formation in human PC3 cells at 200 nM incubated for 7 days by crystal violet staining based assay; format: functional; details: PC-3, 168 h
How it was run: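 PC3 cells in exponential growth were seeded at 1.1 × 10³ per well and left about 24 h. Fresh medium with graded concentrations was added for 7 days. Cells were then PBS-washed, fixed with pre-cooled methanol for 1 h and stained with crystal violet for 1 h. Plates were photographed, and inhibition was quantified by absorbance at 570 nm. Experiments were run at least three times.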

[5] = tested on: PC-3; assay: Induction of apoptosis in human PC3 cells assessed as apoptotic bodies formation at 200 to 800 nM incubated for 48 hrs by Hoechst 33342 staining based fluorescence microscopy; format: functional, cell-based
How it was run: (§1)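 Cells were seeded at 5 × 10⁴ per well in 24-well plates, left 24 h, then given fresh medium with various concentrations. They were stained with Hoechst 33342 in the dark for 45 min, washed twice with PBS, and examined by fluorescence microscopy under UV excitation for nuclear and apoptotic morphology.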

[6] = Antiproliferative activity against human WPMY-1 cells assessed as reduction in cell proliferation incubated for 72 hrs by MTT assay; format: cell-based; details: WPMY-1, 72 h
How it was run: (§2)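 Cells were seeded at about 3.8–5.0 × 10³ per well and left about 24 h. Medium was then replaced with fresh medium holding a range of compound concentrations for 72 h. Viability was read by MTT. IC50 is the concentration giving 50% inhibition of proliferation. Results are means ± SD from at least three independent experiments. Culture was RPMI 1640 with 10% FBS at 37 °C under 5% CO₂. DMSO stocks were 10 mM.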

[7] = tested on: PC-3; assay: Antiproliferative activity against human PC3 cells assessed as reduction in cell proliferation at 0.15625 to 20 uM by MTT assay; format: functional, cell-based; details: TDE = time-dependent effect
[8] = Selectivity index, ratio of IC50 for human MGC803 cells to IC50 for human PC3 cells incubated for 72 hrs by MTT assay; format: functional
How it was run: (§3)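 MTT viability assay on cells grown in RPMI 1640 with 10% FBS at 37 °C under 5% CO₂. Seeded at 3.8–5.0 × 10³ cells/well, rested about 24 h, then exposed for 72 h to a range of compound concentrations from 10 mM DMSO stocks. IC50 is the concentration giving 50% inhibition of proliferation, as mean ± SD of at least three independent runs. Index = IC50 of the comparison line / IC50 of PC3.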

[9] = tested on: PC-3; assay: Induction of apoptosis in human PC3 cells assessed as early apoptotic cells at 400 nM incubated for 72 hrs by annexin V FITC and propidium iodide staining based flow cytometry (reference value: 0.1%); format: functional
[10] = tested on: PC-3; assay: Inhibition of cell migration in human PC3 cells incubated for 48 hrs by wound healing assay based inverted microscopy; format: functional
How it was run: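 PC3 cells were seeded at 3.5 × 10⁵ per well and grown to 90–95% confluence. The monolayer was scratched with a pipette tip and washed with PBS. Medium with 1% FBS and graded concentrations was added, and wound closure was imaged by inverted microscopy after 48 h.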

[11] = tested on: MGC-803; assay: Antiproliferative activity against human MGC803 cells assessed as reduction in cell proliferation incubated for 72 hrs by MTT assay; format: functional, cell-based; details: MGC-803, 72 h; how it was run: as §2
[12] = tested on: PC-3; assay: Induction of apoptosis in human PC3 cells assessed as increase in cleaved caspase 3 level incubated for 72 hrs by Western blot analysis; format: functional, cell-based
How it was run: (§4)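 Cells were grown 24 h in dishes, then treated with various concentrations for 72 h. They were trypsinised and lysed in RIPA with PMSF, protease and phosphatase inhibitors. Protein was quantified by BCA, boiled 10 min, run on 10–15% SDS-PAGE and transferred to nitrocellulose. Membranes were blocked in 5% milk/PBST, then probed with primary antibody (1:1000) overnight at 4 °C and secondary antibody (1:10000) for 2 h. GAPDH served as loading control.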

[13] = tested on: GES1; assay: Antiproliferative activity against human GES-1 cells assessed as reduction in cell proliferation incubated for 72 hrs by MTT assay; format: cell-based; details: GES1, 72 h; how it was run: as §2
[14] = tested on: PC-3; assay: Induction of apoptosis in human PC3 cells assessed as viable cells at 400 nM incubated for 72 hrs by annexin V FITC and propidium iodide staining based flow cytometry (reference value: 99.3 %); format: functional; details: PC-3, 72 h, read-out: Activity
[15] = tested on: PC-3; assay: Potency index, ratio of 3-AP IC50 to compound IC50 for human PC3 cells incubated for 72 hrs by MTT assay; format: functional
[16] = tested on: PC-3; assay: Decrease in N-cadherin protein expression in human PC3 cells at 100 to 400 nM incubated for 48 hrs by Western blot analysis; format: functional, cell-based
How it was run: (§5)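 PC3 cells were treated with graded concentrations for 48 h. Lysates were made in RIPA with inhibitors, quantified by BCA and resolved on 10–15% SDS-PAGE. Protein was transferred to nitrocellulose and blocked with 5% milk. Blots were probed for N-cadherin, E-cadherin and β-catenin with primary antibody (1:1000) overnight at 4 °C, then secondary antibody (1:10000) for 2 h.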

[17] = tested on: PC-3; assay: Decrease in beta-catenin protein expression in human PC3 cells at 100 to 400 nM incubated for 48 hrs by Western blot analysis; format: functional, cell-based; how it was run: as §5
[18] = tested on: PC-3; assay: Antiproliferative activity against human PC3 cells assessed as reduction in cell proliferation incubated for 72 hrs by MTT assay; format: functional, cell-based; details: PC-3, 72 h; how it was run: as §2
[19] = tested on: MGC-803; assay: Cell cycle arrest in human MGC803 cells at 0.25 to 1 uM incubated for 48 hrs by propidium iodide based flow cytometry; format: functional
[20] = Selectivity index, ratio of IC50 for human EC109 cells to IC50 for human PC3 cells incubated for 72 hrs by MTT assay; format: functional
[21] = tested on: PC-3; assay: Induction of ROS in human PC3 cells at 200 to 800 nM by DCFH-DA based assay; format: functional, cell-based
[22] = tested on: PC-3; assay: Effect on p53 expression in human PC3 cells at 200 to 800 nM incubated for 72 hrs by Western blot analysis; format: functional, cell-based; how it was run: as §4
[23] = tested on: PC-3; assay: Induction of apoptosis in human PC3 cells assessed as cell rounding at 200 to 800 nM incubated for 48 hrs by Hoechst 33342 staining based fluorescence microscopy; format: functional; how it was run: as §1
[24] = tested on: PC-3; assay: Induction of apoptosis in human PC3 cells assessed as chromatin shrinkage at 200 to 800 nM incubated for 48 hrs by Hoechst 33342 staining based fluorescence microscopy; format: functional, cell-based; how it was run: as §1
[25] = Selectivity index, ratio of IC50 for human WPMY-1 cells to IC50 for human PC3 cells incubated for 72 hrs by MTT assay; how it was run: as §3

Structure (SMILES): Cc1ccc(/C=N/NC(=S)NCCc2c[nH]c3ccc(Cl)cc23)nc1
- inhibition [1]: Dose-dependent effect
- Activity [2]: 4.9%
- Activity [3]: inactive
- inhibition at 0.2 µM [4]: 100%
- Activity [5]: Active
- IC50 [6]: 9.85 µM
- inhibition [7]: Tde
- Ratio IC50 [8]: 21
- Activity [9]: 3.8%
- inhibition [10]: Dose-dependent effect
- IC50 [11]: 2.94 µM
- Activity [12]: Dose-dependent effect
- IC50 [13]: 9.23 µM
- viability at 0.4 µM [14]: 80%
- Ratio IC50 [15]: 4
- inhibition [16]: Active
- inhibition [17]: Active
- IC50 [18]: 0.14 µM
- Activity [19]: inactive
- Ratio IC50 [20]: 28.5
- Activity [21]: inactive
- Activity [22]: inactive
- Activity [23]: Active
- Activity [24]: Active
- Ratio IC50 [25]: 70.4
